Compound activity deposited in PubChem by several laboratories.
This is a sample that favours compounds with a hit; in the whole collection about 4.7% have one here.
NR3A LBD binder – binders of NR3A ligand-binding domain, primary screen, biophysical, differential scanning fluorimetry, uHTS. Glutamate receptor ionotropic, NMDA 3A (GRIN3A) ligand-binding domain. NR3A LBD differential scanning fluorimetry, Tm shift; 0% = protein alone, 100% = glycine-bound protein. Tm shift relative to glycine control, % at 25 µM. 340,000 tested, 2.5% active. AID 1259313, 2017;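 active = melting temperature shift of at least 10% of the positive control shift, at one fixed dose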
MT1-MMP act inh – blockers of MT1-MMP proenzyme processing, primary screen, HT1080 RFP-PRO-GFP cells, GFP/RFP fluorescence; GFP/RFP ratio fluorescence, overnight; percent of plate control window, DMSO zero; 360,000 tested, 0.061% active; GFP/RFP ratio change, % at 20 µM;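 active = GFP/RFP ratio change of at least 30% with cell ATP level not reduced by more than half and red fluorescence within 50% of control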
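Read-out: GFP/RFP fluorescence ratio; Test system: RFP-PRO-GFP reporter HT1080 cells; Compound dosing: single-point 20 µM compound, 1% DMSO; Times: overnight compound exposure at 37 °C.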
MPTP inh – mitochondrial permeability transition pore inhibitors, primary screen, biochemical, isolated mouse mitochondria, absorbance; Ca2+ swelling absorbance, 30 min; inhibition, % at 10 µM; 360,000 tested, 1.4% active;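 active = inhibition of 50% or more, scaled per plate between neutral and stimulator controls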
ADAM17 inh – ADAM17 inhibitors, primary screen, biochemical, QFRET; recombinant ADAM17, EDANS/DABCYL FRET peptide cleavage; inhibition, % at 6.95 µM; 370,000 tested, 0.83% active; AID 720648, 2013;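 active = inhibition above the mean of compounds lying between control limits plus 3 SD, set per campaign, cut at about 8.5% in these data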
Target sequence (P78536 215-824 limits assumed): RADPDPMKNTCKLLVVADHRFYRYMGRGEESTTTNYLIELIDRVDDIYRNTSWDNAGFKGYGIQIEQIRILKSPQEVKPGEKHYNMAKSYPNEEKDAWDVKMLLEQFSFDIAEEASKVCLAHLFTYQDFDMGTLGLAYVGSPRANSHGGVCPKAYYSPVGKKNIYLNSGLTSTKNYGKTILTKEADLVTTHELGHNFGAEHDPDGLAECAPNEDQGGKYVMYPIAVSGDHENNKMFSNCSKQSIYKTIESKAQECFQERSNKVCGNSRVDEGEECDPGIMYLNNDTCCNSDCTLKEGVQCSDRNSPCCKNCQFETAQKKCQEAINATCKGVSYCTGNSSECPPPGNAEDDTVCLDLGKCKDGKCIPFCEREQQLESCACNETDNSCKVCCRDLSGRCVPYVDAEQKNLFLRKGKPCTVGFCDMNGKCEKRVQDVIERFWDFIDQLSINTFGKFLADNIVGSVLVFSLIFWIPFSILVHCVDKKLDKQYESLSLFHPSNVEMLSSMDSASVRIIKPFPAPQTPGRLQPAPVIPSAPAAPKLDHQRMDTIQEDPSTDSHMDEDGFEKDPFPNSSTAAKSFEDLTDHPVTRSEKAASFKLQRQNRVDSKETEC
SKN-1 block – suppressors of acrylamide-induced Pgst-4::GFP reporter in worms, primary screen, SKN-1 inhibitor project, whole organism, uHTS, GFP/RFP fluorescence ratio, strain VP596; 360,000 tested, 0.49% active; AID 624304, 2012; C. elegans VP596 Pgst-4::GFP/RFP ratio, 24 h; inhibition, % at 21.8 µM;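 active = interference check ratio from 0.5 to 1.5 plus GFP to RFP signal ratio inhibition reaching or exceeding a fixed threshold, cut at about 30% in these data, passing the limit was not always enough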
ADAM10 inh – human ADAM10 inhibitors, primary screen, biochemical, QFRET, HTS | Disintegrin and metalloproteinase domain-containing protein 10 (Homo sapiens), O14672 | recombinant ADAM10, EDANS/DABCYL FRET peptide cleavage, 3 h | inhibition, % at 7 µM | 370,000 tested, 0.62% active | AID 720582, 2013;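 active = inhibition above a per-campaign cutoff equal to the mean of compounds falling between control-based bounds plus 3 SD, cut at about 20% in these data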
Rh123 counter – fluorescence retest of MPTP screen hits in isolated mitochondria, single concentration; membrane potential, Rhodamine 123 fluorescence; shares compounds with MPTP inh; AID 624504, 2012; inhibition, % at 10 µM; 5,000 tested, 78% active; in the data active = inhibition above about 22%
MPTP swell DR – mitochondrial permeability transition pore inhibitors, dose response, biochemical, absorbance, uHTS hits; shares compounds with MPTP inh; isolated mitochondria swelling; IC50, µM; 780 tested, 58% active; AID 651561, 2012; in the data active = IC50 below about 20 µM
MPTP counter DR – fluorescent counter-screen in isolated mitochondria, dose response, counter-screen for MPTP inhibitor project, biochemical, fluorescence, uHTS hits; isolated mitochondria counterscreen, fluorescence read-out; 780 tested, 49% active; shares compounds with MPTP inh; IC50, µM; in the data active = IC50 below about 80 µM
Of the large screens only hits and unclear results are named; the others gave an inactive call (follow-up assays come after a bar, where shown).

CCOC(=O)c1c(/N=C/c2cccc(C)c2O)sc2c1CCN(C)C2	MPTP inh 71 (no result: ADAM17 inh, ADAM10 inh) | Rh123 counter inactive
CC1CCCCC12NC(=O)N(CC(=O)Nc1ccccc1N1CCOCC1)C2=O (configuration not stated)	none
CC12CCCC(CC(=O)O)(C1)NC(=O)C2 (configuration not stated)	none (no result: MT1-MMP act inh)
CCOc1ccccc1Nc1cc(C)nc2ccccc12	none (no result: NR3A LBD binder)
C=C(C)C1CC=C(C)/C(=N/NC(=O)c2ccccc2[N+](=O)[O-])C1 (configuration not stated)	none
Cc1cc(C)c(-c2csc(Cc3nc(-c4cc5ccccc5oc4=O)cs3)n2)cc1C	MPTP inh 53 | Rh123 counter inactive | MPTP swell DR 6.3 | MPTP counter DR 7.8
Clc1cccc(N/N=C(\Cc2nc3ccccc3[nH]2)c2ccccc2)c1	NR3A LBD binder 31, MPTP inh 72 | Rh123 counter 70
O=C1/C(=C/c2ccc(O)c([N+](=O)[O-])c2)SC(=S)N1Cc1ccccc1	NR3A LBD binder 498, MPTP inh 73 | Rh123 counter 55
CCOc1cc(CNCCO)cc(Br)c1OCc1ccccc1	MPTP inh 89 (no result: MT1-MMP act inh) | Rh123 counter inactive | MPTP swell DR 5.5 | MPTP counter DR 19
O=C(NCc1ccccc1Cl)c1cnccn1	none
CCOC(=O)c1c(C)oc(NC(=O)COc2ccc(Cl)cc2C)c1C#N	MPTP inh 70 | Rh123 counter 51
C/C(=N\Nc1cccc([N+](=O)[O-])c1)c1cc(F)ccc1O	NR3A LBD binder 10.4, MPTP inh 85.4 | Rh123 counter 65.4
O=C(Nc1cccc(Cl)c1)c1cc(F)cc2c1OCOC2	none
Clc1ccc(SCc2cc(-c3ccccc3)no2)cc1	none
CC(=O)Nc1ccc2oc(-c3ccccc3)nc2c1	none
Cc1ccc(C2C(C#N)=C(N)SC(N)=C2C#N)cc1	MPTP inh 54 | Rh123 counter 67
Cc1ccc(-c2csc(N3CCN(c4cc5c(cc4Cl)nc(C(C)N)n5CCCO)CC3)n2)cc1 (configuration not stated)	none
COC(=O)NC(NC(=S)Nc1cccc(C)c1)C(Cl)(Cl)Cl (configuration not stated)	none
O=C(Nc1cc(Sc2nc3ccccc3s2)cc([N+](=O)[O-])c1)c1ccccc1	MPTP inh 90 | Rh123 counter 73
COc1ccc(C(C)(O)c2nc(-c3ccccc3)cs2)cc1 (configuration not stated)	none (no result: NR3A LBD binder)
Cc1ccc2nc(C)c(CN3CCN(c4ccc([N+](=O)[O-])cc4Cl)CC3)n2c1	MPTP inh 88 (no result: NR3A LBD binder) | Rh123 counter 102
O=C(/C=C/c1ccccc1)NC(NC(=S)Nc1ccc(Cl)cc1Cl)C(Cl)(Cl)Cl (configuration not stated)	NR3A LBD binder 20, MPTP inh 102 (no result: ADAM17 inh, ADAM10 inh) | Rh123 counter 63
CC1(C)CC(=O)C(=Cc2cn(-c3ccccc3)nc2-c2ccccc2)C(=O)C1	MPTP inh 76 | Rh123 counter inactive | MPTP swell DR inactive | MPTP counter DR 5.7
Cc1cc2nc(-c3ccc(SCC(=O)Nc4nccs4)nc3)[nH]c2cc1C	none
CC1CC(C)CN(CCCNC(=O)c2cc3c(=O)[nH]c4ccccc4c3n2C)C1 (configuration not stated)	none
CS(=O)(=O)N(CC(O)CON=C1c2ccccc2-c2ccccc21)c1ccc(F)cc1 (configuration not stated)	none
CC(C)COCC(CN(Cc1ccccc1)c1ccccc1)N1CCCC1 (configuration not stated)	MPTP inh 92 | Rh123 counter inactive | MPTP swell DR 14 | MPTP counter DR 44
COc1ccc(/C=N/NC(=O)c2cc(Br)ccc2O)cc1Cn1cc(Cl)cn1	NR3A LBD binder 20.7, MPTP inh 67.6 | Rh123 counter 53.5
CC(=O)c1ccc(NC(=O)c2ccc3snnc3c2)cc1	none
COc1ccc(C(=O)COC(=O)CNC(=O)c2cc(OC)cc(OC)c2)cc1	none
S=C(NCCc1ccccc1)Nc1ccc(Cl)cc1	NR3A LBD binder 27.3, MPTP inh 100.2 | Rh123 counter 90.0
Cc1ccc(C)c(NC(=O)CSc2nc3nc(-c4cccs4)cc(C(F)(F)F)c3c(=O)[nH]2)c1	MPTP inh 76.9 | Rh123 counter 61.0
CCS(=O)c1ccccc1C(=O)OCC(=O)Nc1ccc2ccccc2c1 (configuration not stated)	none
Cc1ccc(NC(=O)C(=O)NCc2ccc(/C=C(/C#N)C(=O)NCc3cccnc3)o2)cc1C	MPTP inh 60 | Rh123 counter 76
O=S(=O)(NCCNc1ncc(C(F)(F)F)cc1Cl)C(F)(F)F	MPTP inh 81 | Rh123 counter 94
NNC(=O)CNc1cccc(Br)c1	none
Fc1cccc(CCN2C(=S)NC[C@@H]2Cc2ccccc2)c1	none
COCCNC(=O)/C(C#N)=C\c1ccc(CNC(=O)C(=O)Nc2ccc(C)c(C)c2)o1	none
CCc1ccc(CCC(=O)Nc2ccc(Br)cc2)o1	none
C=CC(C)(C)c1c2occc2c(O)c2ccc(=O)oc12	MPTP inh 74 | Rh123 counter 84
N#C/C(=C(/O)COC(=O)c1ccccc1O)c1nc2ccccc2s1	NR3A LBD binder 12.8, MPTP inh 100.1 | Rh123 counter 93.6
CCOC(=O)N1CCN(c2ncnc3c2[nH]c2ccc(F)cc23)CC1	MPTP inh 98 | Rh123 counter 84
COc1ccc(C(C)(O)c2nc(-c3ccc(F)c(Cl)c3)cs2)cc1 (configuration not stated)	none (no result: NR3A LBD binder)
CSc1cccc(NC(=S)Nc2ccc(F)cc2)c1	NR3A LBD binder 14, MPTP inh 73 | Rh123 counter 85
CC1(C)N=C(N)N=C(N)N1c1ccc(CCCCc2ccccc2)cc1	MPTP inh 64 (no result: NR3A LBD binder) | Rh123 counter 60
O=C(Nc1cccc(Cl)c1)C1=Cc2cc(Cl)ccc2OC1	NR3A LBD binder 20.4, MPTP inh 95.1 | Rh123 counter 109.5
COc1ccccc1/C=N/Nc1nc(C)cc(C)n1	none
CCOc1cc(CNCc2ccncc2)cc(Br)c1OCc1ccc(F)cc1	MPTP inh 98 | Rh123 counter inactive | MPTP swell DR 8.4 | MPTP counter DR 26
